Data on 29 compounds can be found in ChEMBL document CHEMBL1811845, “Modulation of GABAA-receptors by honokiol and derivatives: subtype selectivity and structure-activity relationship” (J Med Chem, 2011).

Molecules are shown by their SMILES.

Series [1] has as its target T1, GABA-A receptor; GABA-A site (alpha1/beta2 interface) (Homo sapiens) (UniProt P14867+P47870). Briefly: Modulation of GABA Aalpha1beta2 receptor expressed in Xenopus laevis oocytes assessed as potentiation of GABA-induced chloride current at holding potential -70 mV at 30 uM by two-microelectrode voltage clamp technique relative to GABA. Type of series: cell-based. Conditions: Oocyte. A digest of the protocol: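 Single-concentration screen at 30 μM on α1β2 receptors (cRNA 1:1) in Xenopus oocytes. Enhancement was (I(GABA+compound)/IGABA)−1. DMSO was matched in control and test solutions, maximum 0.3% in the bath.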

Series [2] addresses T2, GABA-A receptor; GABA-A site (alpha1/beta2 interface) (Homo sapiens, UniProt P14867+P47870).
T2 sequence (P14867 whole entry): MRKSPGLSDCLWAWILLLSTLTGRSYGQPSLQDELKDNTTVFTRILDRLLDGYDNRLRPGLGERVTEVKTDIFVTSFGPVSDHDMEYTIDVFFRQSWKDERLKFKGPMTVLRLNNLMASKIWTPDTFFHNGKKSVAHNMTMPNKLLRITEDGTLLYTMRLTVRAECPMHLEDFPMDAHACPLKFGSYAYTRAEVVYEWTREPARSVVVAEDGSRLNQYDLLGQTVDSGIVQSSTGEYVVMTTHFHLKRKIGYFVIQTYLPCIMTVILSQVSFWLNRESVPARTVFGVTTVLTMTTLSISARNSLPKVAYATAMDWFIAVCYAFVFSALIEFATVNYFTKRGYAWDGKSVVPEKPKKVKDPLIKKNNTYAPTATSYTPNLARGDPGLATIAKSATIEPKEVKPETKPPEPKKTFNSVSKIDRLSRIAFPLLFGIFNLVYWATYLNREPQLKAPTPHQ
T2 sequence (P47870 whole entry): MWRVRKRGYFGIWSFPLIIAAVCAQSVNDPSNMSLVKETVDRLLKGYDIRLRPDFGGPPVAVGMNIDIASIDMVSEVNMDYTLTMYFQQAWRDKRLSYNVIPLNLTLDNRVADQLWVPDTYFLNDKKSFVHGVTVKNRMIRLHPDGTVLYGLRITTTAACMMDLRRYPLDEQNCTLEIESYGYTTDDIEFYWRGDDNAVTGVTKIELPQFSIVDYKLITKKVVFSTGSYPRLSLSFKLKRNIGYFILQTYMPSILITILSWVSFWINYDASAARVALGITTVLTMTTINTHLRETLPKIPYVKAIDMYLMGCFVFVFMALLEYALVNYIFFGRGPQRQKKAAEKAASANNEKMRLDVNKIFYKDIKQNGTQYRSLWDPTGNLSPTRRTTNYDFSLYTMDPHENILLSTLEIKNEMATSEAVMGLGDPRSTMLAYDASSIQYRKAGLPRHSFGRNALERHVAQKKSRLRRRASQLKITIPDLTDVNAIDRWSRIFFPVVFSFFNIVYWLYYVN
The series is described as follows: Modulation of GABA Aalpha1beta2 receptor expressed in Xenopus laevis oocytes assessed as potentiation of GABA-induced chloride current at holding potential -70 mV by two-microelectrode voltage clamp technique. It is filed as cell-based, Oocyte. A digest of the protocol:
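Stage V–VI Xenopus oocytes, defolliculated with 2 mg/mL collagenase, injected with α(1, 2, 3 or 5) and β2 cRNAs mixed 1:1, then kept at 18 °C in ND96 (pH 7.4). Enhancement = I(GABA+compound)/IGABA − 1. Curves were Hill-fitted for EC50. Bath DMSO was at most 0.3%, matched in controls.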

Series [3] is described as follows: Octanol-water partition coefficient, log P of the compound. It is filed as physicochemical.
Series [4] deals with T1, GABA-A receptor; GABA-A site (alpha1/beta2 interface) (Homo sapiens). Briefly: Modulation of GABA Aalpha1beta2 receptor expressed in Xenopus laevis oocytes assessed as potentiation of GABA-induced chloride current at holding potential -70 mV by two-microelectrode voltage clamp technique relative to GABA. It is filed as cell-based. Conditions: Oocyte. A digest of the protocol:
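Oocytes were injected with α1, α2, α3 or α5 plus β2 cRNA at a 1:1 ratio and stored at 18 °C in ND96, pH 7.4. Enhancement was (I(GABA+compound)/IGABA)−1, and concentration-response data were Hill-fitted for EC50 and nH. Matched DMSO was ≤0.3%.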

In the case of `C=CCc1ccc(OCC)c(-c2ccc(O)c(CC=C)c2)c1`, the Activity in series [1] worked out at 1080%. Also, the EC50 (as a rule, the concentration giving half of the maximal effect) in series [2] is 14.3 µM. Besides, the logP (usually the decadic logarithm of the partition coefficient of the neutral form, usually between octanol and water) in series [3] (read-out: logP) was found to be 5.77. For the same compound, the Smax in series [4] came out at 1400%.
The like results for `C=CCc1cc(-c2ccc(O)c(CC=C)c2)ccc1O` were, in that order, 73%, 23.7 µM, 5.16 and 110%.
Turning to `C=CCc1ccc(OC2CC2)c(-c2ccc(OCCC)c(CC=C)c2)c1`, the Activity in series [1] stood at 339%. For the same compound, the EC50 in series [2] came out at 22 µM. For the same compound, in series [3] (read-out: logP), the logP worked out at 6.38. The Smax in series [4] is 608%.
The like results for `COc1ccc(-c2cc(CCO)ccc2O)cc1CCO` were, in that order, 15%, 105 µM, 2.72 and 177%.
The like results for `C=CCc1ccc(O)c(-c2ccc(OC)c(CC=C)c2)c1` [METHYLHONOKIOL] were, in that order, 822%, 27.2 µM, 5.43 and 1530%.
As to `C=CCc1ccc(OCCC)c(-c2ccc(O)c(CC=C)c2)c1`, the Activity in series [1] turned out to be 93%. Moreover, the EC50 in series [2] was determined as 14.8 µM. Further, the logP in series [3] (read-out: logP) was 6.38. Further, in series [4], the Smax turned out to be 145%.
The like results for `CCCc1ccc(O)c(-c2ccc(OC)c(CCC)c2)c1` were, in that order, 1060%, 12.7 µM, 6.01 and 1440%.
The like results for `C=CCc1cc(-c2ccc(OC)c(CC=C)c2)c(O)c([N+](=O)[O-])c1` were, in that order, 120%, 25 µM, 5.4 and 227%.
The like results for `COc1ccc(-c2cc(CC(C)O)ccc2O)cc1CC(C)O` (stereo unspecified) were, in that order, 68%, 34.2 µM, 3.64 and 161%.
As to `C=CCc1ccc(OC)c(-c2ccc(OC)c(CC=C)c2)c1`, in series [1], the Activity was 110%. The half-maximal effective concentration (EC50) in series [2] was 42.1 µM. Also, the logP in series [3] (read-out: logP) came out at 5.69. Moreover, the Smax in series [4] was 368%.
The like results for `C=CCc1cccc(-c2cccc(CC=C)c2O)c1O` were, in that order, 53%, 35.2 µM, 5.09 and 148%.
The like results for `C=CCc1cc(NCC)c(O)c(-c2ccc(OC)c(CC=C)c2)c1` were, in that order, 2140%, 7.7 µM, 5.45 and 2290%.
Regarding `C=CCc1cc(-c2cc(CC(C)Br)ccc2O)ccc1OC` (stereo unspecified), in series [1], the Activity was 1230%. In addition, the EC50 in series [2] came to 8.4 µM. In series [3] (read-out: logP), the log partition coefficient (logP) came to 5.99. The Smax in series [4] was 1340%.
On to `C=CCc1cc(-c2ccc(OC)c(CC=C)c2)c(O)c(N(C)C)c1`, for which the Activity in series [1] stood at 215%. For the same compound, in series [2], the EC50 worked out at 18.5 µM. The logP in series [3] (read-out: logP) came to 5.38. Also, in series [4], the Smax was 326%.
As for `CCCCC=CCc1ccc(O)c(-c2ccc(OC)c(CC=CCCCC)c2)c1` (mixture of isomers), in series [1], the Activity is -2%. In addition, in series [2], the EC50 turned out to be 2 µM. The logP in series [3] (read-out: logP) stood at 8.36.
Turning to `C=CCc1ccc(O)c(-c2ccc(OCCCCC)c(CC=C)c2)c1`, the Activity in series [1] turned out to be 28%. Moreover, the logP in series [3] (read-out: logP) was found to be 7.27.
For `C=CCc1cc(NC)c(O)c(-c2ccc(OC)c(CC=C)c2)c1`, in series [1], the Activity was 1840%. In addition, in series [2], the EC50 is 9.3 µM. For the same compound, in series [3] (read-out: logP), the logP was found to be 5.11. Further, the Smax in series [4] came to 2030%.
With `C=CCc1ccc(O)c(-c2ccc(OC)c(/C=C\C)c2)c1`, the Activity in series [1] came to 605%. The EC50 in series [2] worked out at 19.7 µM. In addition, in series [3] (read-out: logP), the logP amounted to 5.45. The Smax in series [4] was 1000%.
As to `C=CCc1ccc(OCCC)c(-c2ccc(OCCC)c(CC=C)c2)c1`, the Activity in series [1] came out at 22%. In series [3] (read-out: logP), the logP is 7.6.
For `C=CCc1ccc(O)c(-c2ccc(OCC)c(CC=C)c2)c1`, the Activity in series [1] worked out at 345%. In addition, the EC50 in series [2] was determined as 59.9 µM. The logP in series [3] (read-out: logP) turned out to be 5.77. In addition, in series [4], the Smax came out at 865%.
`C=CCc1ccc(OCCCCC)c(-c2ccc(OCCCCC)c(CC=C)c2)c1`: the Activity in series [1] worked out at 1%. This compound also had a logP in series [3] of 9.37.
For `COc1ccc(-c2cc(CC(O)CO)ccc2O)cc1CC(O)CO` (stereo unspecified), in series [1], the Activity was found to be 4%. Moreover, the logP in series [3] (read-out: logP) was found to be 1.57.
`C=CCc1ccc(OCC)c(-c2ccc(OCC)c(CC=C)c2)c1`: the Activity in series [1] turned out to be 14%. In series [3] (read-out: logP), the logP turned out to be 6.37.
The like results for `C=CCc1cc(-c2ccc(OC)c(CC=C)c2)c(O)c(N(CC)CC)c1` were, in that order, 7% and 6.06.
As for `C=CCc1cc(N)c(O)c(-c2ccc(OC)c(CC=C)c2)c1`, the Activity in series [1] is 2180%. Besides, the EC50 in series [2] is 12.4 µM. The logP in series [3] (read-out: logP) worked out at 4.79. Further, the Smax in series [4] worked out at 2710%.
With `C=CCc1ccc(OCCCCC)c(-c2ccc(O)c(CC=C)c2)c1`, the Activity in series [1] is 13%. In series [3] (read-out: logP), the logP stood at 7.27.
In the case of `C=CCc1ccc(O)c(-c2cc(CC=C)ccc2OC)c1`, the Activity in series [1] is 687%. Moreover, the EC50 in series [2] is 54.3 µM. Moreover, in series [3] (read-out: logP), the logP came out at 5.43. Besides, the Smax in series [4] is 2800%.
The like results for `C=CCc1ccc(O)c(-c2cc(CC=C)ccc2O)c1` [MAGNOLOL] were, in that order, 357%, 36.8 µM, 5.16 and 963%.
The like results for `C=CCc1ccc(O)c(-c2ccc(OC)c(CC(C)Br)c2)c1` (stereo unspecified) were, in that order, 589%, 16.9 µM, 5.99 and 952%.
